Measured values published in ChEMBL document CHEMBL1165888, “Synthesis and study of antiproliferative activity of novel thienopyrimidines on glioblastoma cells” (Eur J Med Chem, 2010).

Each molecule was assayed on DBTRG-05MG (assay: Cytotoxicity against human DBTRG-05MG cells after 72 hrs by MTT assay).
Format: functional, cell-based
Procedure, shortened: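 DBTRG.05-MG cells were grown in RPMI 1640 with 10% heat-inactivated FCS at 37 °C and 5% CO₂. They were seeded at 6×10^3 per well, cultured 72 h, then exposed 72 h to serial dilutions in DMSO (≤1%, ≤200 μM). Viability was read by MTT (0.5 mg/mL, 37 °C), DMSO-solubilized, A570/630, as % of untreated wells. IC50 came from curves; triplicates, mean ± SD.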
`Cc1ccccc1Nc1ncnc2sc3ccccc3c12` gave an IC50 of 61.8 µM.
`COc1ccccc1Nc1ncnc2sc3c(c12)CCCC3` gave an IC50 of 571 µM.
Molecule `c1ccc(Nc2ncnc3sc4ccccc4c23)cc1` has an IC50 of 109 µM.
`COc1ccc(Nc2ncnc3sc4ccccc4c23)cc1` gave an IC50 of 117 µM.
For `c1ccc(Nc2ncnc3sc4c(c23)CCCC4)cc1`, the IC50 was 585 µM.
With `Cc1ccccc1Nc1ncnc2sc3c(c12)CCCC3` the IC50 was 474 µM.
Work on `COc1ccc(Nc2ncnc3sc4c(c23)CCCC4)cc1` yielded an IC50 of 152 µM.
With `CN(C)c1ncnc2sc3ccccc3c12` the IC50 was 138 µM.
`COc1ccccc1Nc1ncnc2sc3ccccc3c12` gave an IC50 of 41.2 µM.
`CN(C)c1ncnc2sc3c(c12)CCCC3` gave an IC50 of 149 µM.
